The values that follow come from ChEMBL document CHEMBL1121868, “Synthesis and biological effects of acyclic pyrimidine nucleoside analogues” (J Med Chem, 1981).

What all share (format): functional, organism-based
The subject of assay [1] is Escherichia coli. The assay can be described thus: In vitro inhibition of Escherichia coli K-12 growth.
In assay [2] the test system is Escherichia coli. The assay can be described thus: In vitro concentration required for growth inhibition of 5-fluorouracil resistant strain of Escherichia coli in presence of 2'-deoxycytidine metabolite at 10e-3 M concentration.
In assay [3] the test system is Escherichia coli. The assay can be described thus: In vitro concentration required for growth inhibition of 5-fluorouracil resistant strain of Escherichia coli in presence of 2'-deoxyuridine metabolite at 10e-3 M concentration.
In assay [4] the test system is Escherichia coli. The assay is described as follows: In vitro concentration required for growth inhibition of 5-fluorouracil resistant strain of Escherichia coli in presence of cytidine metabolite at 10e-3 M concentration.
Assay [5] deals with Escherichia coli. The assay can be described thus: In vitro concentration required for growth inhibition of 5-fluorouracil resistant strain of Escherichia coli in presence of cytosine metabolite at 10e-3 M concentration.
For assay [6], the system named is Escherichia coli. The assay can be described thus: In vitro concentration required for growth inhibition of 5-fluorouracil resistant strain of Escherichia coli in presence of thymidine metabolite at 10e-3 M concentration.
In assay [7] the test system is Escherichia coli. The assay can be described thus: In vitro concentration required for growth inhibition of 5-fluorouracil resistant strain of Escherichia coli in presence of thymine metabolite at 10e-3 M concentration.
Assay [8] has as its system Escherichia coli. The assay can be described thus: In vitro concentration required for growth inhibition of 5-fluorouracil resistant strain of Escherichia coli in presence of uracil metabolite at 10e-3 M concentration.
For assay [9], the system named is Escherichia coli. The assay can be described thus: In vitro concentration required for growth inhibition of 5-fluorouracil resistant strain of Escherichia coli in presence of uridine metabolite at 10e-3 M concentration.
Assay [10] deals with Escherichia coli. The assay can be described thus: In vitro concentration required for growth inhibition of Escherichia coli K-12 strain resistant to 10e-3 M 5-flourouracil. In a few lines: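 In vitro growth assay on an E. coli K-12 strain resistant to 10^-3 M 5-fluorouracil. IC50 is the concentration giving 50% inhibition of E. coli K-12 growth. The growth procedure follows earlier published methods.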

Structures are written as SMILES. Where only a bound is given, the exact number is not on record here.

Usually IC50 stands for the concentration needed to halve the response being measured. As to `O=c1ccn(COCCO)c(=O)[nH]1`, half-maximal inhibition in assay [1] (IC50) required 320 µM.

The compound `COc1ccn(C)c(=O)n1` displayed an IC50 in assay [1] of 61 µM.

In assay [1], `Cc1cn(COCCN)c(=O)[nH]c1=O` yielded an IC50 of 310 µM.

The compound `CCCCCCC(C(C)=O)n1ccc(N)nc1=O` (configuration not stated) came in with an IC50 in assay [1] of 30 µM.

With `[N-]=[N+]=NCCOCn1ccc(N)nc1=O`, the IC50 in assay [1] is 440 µM.

With `O=c1[nH]c(=O)n(COCCO)cc1F`, the IC50 in assay [2] came to 9.5 µM; in assay [3], 370 µM; in assay [4], 9.1 µM; in assay [5], 7.4 µM; in assay [6] it was 1000 µM; in assay [7] it was 730 µM. Besides, the IC50 in [8] amounted to 8.4 µM; in assay [9], 240 µM; in assay [1] it was 1.2 µM; in assay [10] it was 4.2 µM.

Take `Cc1cn(COCCO)c(=O)[nH]c1=O`: the IC50 in [1] was > 1000 µM.

As to `CC(=O)Nc1ccn(COCCN=[N+]=[N-])c(=O)n1`, in [1], the IC50 was > 1000 µM.

With `CC(=O)C(C)n1ccc(N)nc1=O` (configuration not stated), the IC50 in [1] was determined as 560 µM.

Consider `Cc1cn(COCCOC(=O)c2ccccc2)c(=O)[nH]c1=O`, for which the IC50 in assay [1] came to 860 µM.

For `CN(C)c1ccn(C)c(=O)n1`, the midpoint of inhibition in assay [1], the IC50, lay at 80 µM.

For `O=C(OCCOCn1cc(F)c(=O)[nH]c1=O)c1ccccc1`, the IC50 amounted to 9 µM in [1] and 180 µM in assay [10].

Take `CC(=O)Nc1ccn(COCCO)c(=O)n1`: the IC50 in assay [1] was > 1000 µM.

On to `NCCOCn1ccc(N)nc1=O`, for which the IC50 in assay [1] was > 1000 µM.

For `CC(C)n1ccc(N)nc1=O`, the IC50 in assay [1] was > 1000 µM.

Regarding `O=C(OCCOCn1ccc(=O)[nH]c1=O)c1ccccc1`, in assay [1], the midpoint of inhibition, the IC50, lay at 100 µM.

`Cn1ccc(=O)n(C)c1=O`: the IC50 in assay [1] was 15 µM.

`Cc1cn(COCCN=[N+]=[N-])c(=O)[nH]c1=O` returned an IC50 in assay [1] of 250 µM.

Compound `Nc1ccn(COCCO)c(=O)n1` displayed an IC50 in assay [1] of 87 µM.

In the case of `CC(=O)Nc1ccn(COCCOC(=O)Oc2ccccc2)c(=O)n1`, the IC50 in [1] is > 1000 µM.

`Nc1ccn(COCCOC(=O)c2ccccc2)c(=O)n1`: in assay [1], 900 µM corresponded to half-maximal inhibition (IC50).

In assay [1], `NC(=O)OCCOCn1ccc(N)nc1=O` had an IC50 of 910 µM.
